Blank lines part the entries; values can stand above or below the compound they belong to. Non-standard residues stand in square brackets, D forms with d. Residues, ends and D or L forms follow the SMILES beside them. ξ: configuration not given here. ξDap = NCC(N)C(=O)O
What was measured:
[1] = target: T1, Growth hormone secretagogue receptor type 1 (Homo sapiens, UniProt Q92847); assay: Inverse agonist activity at human GHSR1a receptor expressed in COS-7 cells assessed as inositol phosphate accumulation after 2 hrs by anion exchange chromatography; format: functional, cell-based
T1 sequence (Q92847 whole entry): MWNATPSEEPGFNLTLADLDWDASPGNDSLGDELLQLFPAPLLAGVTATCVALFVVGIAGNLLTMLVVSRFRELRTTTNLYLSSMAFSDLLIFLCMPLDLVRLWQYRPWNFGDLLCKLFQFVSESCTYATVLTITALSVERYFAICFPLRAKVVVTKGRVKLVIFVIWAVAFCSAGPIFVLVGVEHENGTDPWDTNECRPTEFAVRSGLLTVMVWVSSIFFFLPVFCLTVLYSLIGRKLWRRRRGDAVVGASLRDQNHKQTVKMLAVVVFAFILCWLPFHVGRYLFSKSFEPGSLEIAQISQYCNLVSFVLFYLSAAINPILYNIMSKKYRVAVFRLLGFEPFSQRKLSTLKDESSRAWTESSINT

[2] = target: T2, Neuropeptide Y receptor type 2 (Homo sapiens, UniProt P49146); assay: Agonist activity at human neuropeptide Y Y2 receptor expressed in COS-7 cells cotransfected with chimeric Gi/q protein assessed as inositol phosphate accumulation after 2 hrs by anion exchange chromatography; format: functional, cell-based
T2 sequence (P49146 whole entry): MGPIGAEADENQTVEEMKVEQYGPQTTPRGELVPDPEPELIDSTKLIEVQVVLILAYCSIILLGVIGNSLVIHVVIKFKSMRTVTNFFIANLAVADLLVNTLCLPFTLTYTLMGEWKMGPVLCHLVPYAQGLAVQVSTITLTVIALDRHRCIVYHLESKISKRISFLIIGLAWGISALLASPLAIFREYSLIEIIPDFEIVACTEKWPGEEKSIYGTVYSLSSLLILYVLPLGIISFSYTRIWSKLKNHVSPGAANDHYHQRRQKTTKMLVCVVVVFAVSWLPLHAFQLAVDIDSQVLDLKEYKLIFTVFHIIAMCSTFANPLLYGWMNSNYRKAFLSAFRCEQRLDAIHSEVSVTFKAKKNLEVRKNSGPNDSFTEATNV
Summary of the method: (§1)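 Inositol phosphate turnover in COS-7 cells stably co-expressing human Y2 receptor and chimeric Gi/q protein; concentration-response curves, responses as % of maximum Y2 activity; SEM over two biological replicates.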

[3] = target: T1, Growth hormone secretagogue receptor type 1; assay: Displacement of [125I]ghrelin from human eYFP-fused ghrelin receptor expressed in COS7 cells after 75 mins by competitive receptor binding assay; format: cell-based, COS-7; conditions: cos-7
[4] = target: T2, Neuropeptide Y receptor type 2; assay: Displacement of [125I]PYY from human neuropeptide Y Y2 receptor expressed in HEK293 cells cotransfected with eYFP fusion protein after 2 hrs by competitive receptor binding assay; format: cell-based; conditions: hek293
Summary of the method: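 Competitive binding against 125I-PYY in HEK-293 cells stably expressing human Y2 receptor; concentration-response curves.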

[5] = target: T1, Growth hormone secretagogue receptor type 1; assay: Inverse agonist activity at human GHSR1a receptor expressed in COS-7 cells assessed as inositol phosphate accumulation after 2 hrs by anion exchange chromatography relative to control; format: functional, cell-based
[6] = target: T3, Neuropeptide Y receptor type 2 (Homo sapiens) (UniProt P49146); assay: Agonist activity at human neuropeptide Y Y2 receptor expressed in COS-7 cells cotransfected with chimeric Gi/q protein assessed as inositol phosphate accumulation after 2 hrs by anion exchange chromatography relative to control; format: functional, cell-based; summary of the method: as §1
T3 sequence (whole entry): T2 sequence (P49146 whole entry)

[7] = target: T4, Neuropeptide Y receptor type 1 (Homo sapiens) (UniProt P25929); assay: Agonist activity at human neuropeptide Y Y1 receptor expressed in COS-7 cells cotransfected with chimeric Gi/q protein assessed as inositol phosphate accumulation at 1 uM after 2 hrs by anion exchange chromatography; format: functional, cell-based
T4 sequence (whole entry): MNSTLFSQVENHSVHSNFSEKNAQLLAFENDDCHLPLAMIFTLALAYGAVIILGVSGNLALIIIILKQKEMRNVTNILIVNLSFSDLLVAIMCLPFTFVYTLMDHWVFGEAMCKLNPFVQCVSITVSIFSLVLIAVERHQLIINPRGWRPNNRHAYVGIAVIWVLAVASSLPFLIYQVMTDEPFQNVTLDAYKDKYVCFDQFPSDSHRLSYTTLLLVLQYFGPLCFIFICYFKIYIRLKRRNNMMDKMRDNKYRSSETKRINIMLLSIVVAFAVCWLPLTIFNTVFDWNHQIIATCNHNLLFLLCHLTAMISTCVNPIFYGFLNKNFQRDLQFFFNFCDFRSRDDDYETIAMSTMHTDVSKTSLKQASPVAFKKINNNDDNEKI
Summary of the method: (§2)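 COS-7 cells stably co-expressing the corresponding human Y receptor plus a chimeric Gi/q protein; single high concentration tested in inositol phosphate accumulation; response as % of NPY response at each receptor; SEM over two biological replicates.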

[8] = target: Neuropeptide Y receptor type 4 (Homo sapiens) (UniProt P50391); assay: Agonist activity at human neuropeptide Y Y4 receptor expressed in COS-7 cells cotransfected with chimeric Gi/q protein assessed as inositol phosphate accumulation at 1 uM after 2 hrs by anion exchange chromatography; format: functional, cell-based; summary of the method: as §2
Neuropeptide Y receptor type 4 (Homo sapiens), sequence (P50391 whole entry): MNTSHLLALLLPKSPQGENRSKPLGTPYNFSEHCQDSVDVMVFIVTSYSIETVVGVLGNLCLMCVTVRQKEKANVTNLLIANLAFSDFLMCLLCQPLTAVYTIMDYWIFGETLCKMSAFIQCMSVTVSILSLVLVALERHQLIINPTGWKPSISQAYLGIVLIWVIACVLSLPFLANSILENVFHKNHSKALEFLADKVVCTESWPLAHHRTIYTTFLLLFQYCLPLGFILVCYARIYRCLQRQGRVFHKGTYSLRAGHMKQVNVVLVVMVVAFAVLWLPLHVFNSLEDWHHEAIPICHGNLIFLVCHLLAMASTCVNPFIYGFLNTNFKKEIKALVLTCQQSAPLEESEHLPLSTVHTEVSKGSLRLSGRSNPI

[9] = target: T5, Neuropeptide Y receptor type 5 (Homo sapiens) (UniProt Q15761); assay: Agonist activity at human neuropeptide Y Y5 receptor expressed in COS-7 cells cotransfected with chimeric Gi/q protein assessed as inositol phosphate accumulation at 1 uM after 2 hrs by anion exchange chromatography; format: functional, cell-based; summary of the method: as §2
T5 sequence (whole entry): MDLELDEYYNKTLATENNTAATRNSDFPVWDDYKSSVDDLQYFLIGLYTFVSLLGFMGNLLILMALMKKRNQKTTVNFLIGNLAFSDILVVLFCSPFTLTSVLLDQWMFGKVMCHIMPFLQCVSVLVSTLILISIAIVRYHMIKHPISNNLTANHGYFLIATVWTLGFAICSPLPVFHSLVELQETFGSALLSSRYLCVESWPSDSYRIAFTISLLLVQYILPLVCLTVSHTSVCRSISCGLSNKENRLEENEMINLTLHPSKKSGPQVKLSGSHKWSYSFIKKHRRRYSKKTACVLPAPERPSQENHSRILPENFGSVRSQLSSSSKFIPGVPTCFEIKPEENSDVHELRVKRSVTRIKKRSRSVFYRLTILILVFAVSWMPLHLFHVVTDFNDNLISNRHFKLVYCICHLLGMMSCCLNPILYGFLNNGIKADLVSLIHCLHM

EC50 ([1]; cos-7): 60.2 nM
EC50 ([2]; cos-7): > 1000 nM
Structure (SMILES): CC(C)C[C@H](NC(=O)[C@H](CC(C)C)NC(=O)[C@@H](Cc1c[nH]c2ccccc12)NC(=O)[C@H](Cc1ccccc1)NC(=O)[C@@H](Cc1cccc2ccccc12)NC(=O)[C@H](CCCCN)NC(=O)[C@H](CCCCN)NC(=O)CCC(=O)O)C(N)=O

EC50 ([1]; cos-7): 29 nM
EC50 ([2]; cos-7): > 1000 nM
Structure (SMILES): CC(C)C[C@H](NC(=O)[C@H](CC(C)C)NC(=O)[C@@H](Cc1c[nH]c2ccccc12)NC(=O)[C@H](Cc1ccccc1)NC(=O)[C@@H](Cc1cccc2ccccc12)NC(=O)[C@H](CCCCN)NC(=O)CCC(=O)O)C(N)=O

EC50 ([1]; cos-7): 110 nM
EC50 ([2]; cos-7): 2 nM
IC50 [3]: 70.4 nM
IC50 [4]: 9.7 nM
Structure (SMILES): CC(=O)N[C@@H](CNC(=O)CCC(=O)N[C@@H](CCCCN)C(=O)N[C@@H](CCCCN)C(=O)N[C@H](Cc1cccc2ccccc12)C(=O)N[C@@H](Cc1ccccc1)C(=O)N[C@H](Cc1c[nH]c2ccccc12)C(=O)N[C@@H](CC(C)C)C(=O)N[C@@H](CC(C)C)C(N)=O)C(=O)N[C@@H](CC(C)C)C(=O)N[C@@H](CCCNC(=N)N)C(=O)N[C@@H](Cc1cnc[nH]1)C(=O)N[C@@H](Cc1ccc(O)cc1)C(=O)N[C@@H](CC(C)C)C(=O)N[C@@H](CC(N)=O)C(=O)N[C@@H](CC(C)C)C(=O)N[C@@H](CC(C)C)C(=O)N[C@H](C(=O)N[C@@H](CCCNC(=N)N)C(=O)N[C@@H](CCC(N)=O)C(=O)N[C@@H](CCCNC(=N)N)C(=O)N[C@@H](Cc1ccc(O)cc1)C(N)=O)[C@@H](C)O

EC50 ([1]; cos-7): 70.2 nM
EC50 ([2]; cos-7): > 1000 nM
Structure (SMILES): CC(C)C[C@H](NC(=O)[C@@H](Cc1c[nH]c2ccccc12)NC(=O)[C@H](Cc1ccccc1)NC(=O)[C@@H](Cc1cccc2ccccc12)NC(=O)[C@@H](N)CCCCN)C(=O)N[C@@H](CCC(N)=O)C(=O)O

Efficacy [5]: 86%
Structure (SMILES): CC(C)C[C@H](NC(=O)[C@@H](Cc1c[nH]c2ccccc12)NC(=O)[C@H](Cc1ccccc1)NC(=O)[C@H](Cc1cccc2ccccc12)NC(=O)[C@@H](N)CCCCN)C(=O)N[C@@H](CC(N)=O)C(=O)O

Efficacy [5]: 88%
Structure (SMILES): CC(C)C[C@H](NC(=O)[C@H](CC(C)C)NC(=O)[C@@H](Cc1c[nH]c2ccccc12)NC(=O)[C@H](Cc1ccccc1)NC(=O)[C@H](Cc1cccc2ccccc12)NC(=O)[C@H](CCCCN)NC(=O)CCC(=O)O)C(N)=O

EC50 [1]: 331 nM
Efficacy [5]: 74%
Structure (SMILES): CC(=O)N[C@@H](CCCCNC(=O)CCNC(=O)[C@H](CC(N)=O)NC(=O)[C@H](CC(C)C)NC(=O)[C@@H](Cc1c[nH]c2ccccc12)NC(=O)[C@H](Cc1ccccc1)NC(=O)[C@@H](Cc1cccc2ccccc12)NC(=O)[C@@H](N)CCCCN)C(=O)N[C@@H](CC(C)C)C(=O)N[C@@H](CCCNC(=N)N)C(=O)N[C@@H](Cc1cnc[nH]1)C(=O)N[C@@H](Cc1ccc(O)cc1)C(=O)N[C@@H](CC(C)C)C(=O)N[C@@H](CC(N)=O)C(=O)N[C@@H](CC(C)C)C(=O)N[C@@H](CC(C)C)C(=O)N[C@H](C(=O)N[C@@H](CCCNC(=N)N)C(=O)N[C@@H](CCC(N)=O)C(=O)N[C@@H](CCCNC(=N)N)C(=O)N[C@@H](Cc1ccc(O)cc1)C(N)=O)[C@@H](C)O

EC50 ([1]; cos-7): 189 nM
Structure (SMILES): CC(C)C[C@H](NC(=O)[C@@H](Cc1c[nH]c2ccccc12)NC(=O)[C@H](Cc1ccccc1)NC(=O)[C@@H](Cc1cccc2ccccc12)NC(=O)[C@@H](N)CCCCN)C(=O)N[C@@H](CC(N)=O)C(=O)O

Efficacy [5]: 92%
Structure (SMILES): CC(C)C[C@H](NC(=O)[C@@H](Cc1c[nH]c2ccccc12)NC(=O)[C@H](Cc1ccccc1)NC(=O)[C@H](Cc1cccc2ccccc12)NC(=O)[C@@H](N)CCCCN)C(=O)N[C@@H](CCC(N)=O)C(=O)O

Efficacy [5]: 84%
Structure (SMILES): CC(C)C[C@H](NC(=O)[C@H](CC(C)C)NC(=O)[C@@H](Cc1c[nH]c2ccccc12)NC(=O)[C@H](Cc1ccccc1)NC(=O)[C@H](Cc1cccc2ccccc12)NC(=O)[C@H](CCCCN)NC(=O)[C@H](CCCCN)NC(=O)CCC(=O)O)C(N)=O

EC50 [2]: 0.4 nM
Efficacy [6]: 77%
Structure (SMILES): CC(=O)NC(CN)C(=O)N[C@@H](CC(C)C)C(=O)N[C@@H](CCCNC(=N)N)C(=O)N[C@@H](Cc1cnc[nH]1)C(=O)N[C@@H](Cc1ccc(O)cc1)C(=O)N[C@@H](CC(C)C)C(=O)N[C@@H](CC(N)=O)C(=O)N[C@@H](CC(C)C)C(=O)N[C@@H](CC(C)C)C(=O)N[C@H](C(=O)N[C@@H](CCCNC(=N)N)C(=O)N[C@@H](CCC(N)=O)C(=O)N[C@@H](CCCNC(=N)N)C(=O)N[C@@H](Cc1ccc(O)cc1)C(N)=O)[C@@H](C)O (some centres undefined) (Ac-[ξDap]LRHYLNLLTRQRY-NH2)

EC50 [1]: > 1000 nM
EC50 [2]: 0.5 nM
Efficacy [6]: 68%
Structure (SMILES): CC(=O)N[C@@H](CCCCN)C(=O)N[C@@H](CC(C)C)C(=O)N[C@@H](CCCNC(=N)N)C(=O)N[C@@H](Cc1cnc[nH]1)C(=O)N[C@@H](Cc1ccc(O)cc1)C(=O)N[C@@H](CC(C)C)C(=O)N[C@@H](CC(N)=O)C(=O)N[C@@H](CC(C)C)C(=O)N[C@@H](CC(C)C)C(=O)N[C@H](C(=O)N[C@@H](CCCNC(=N)N)C(=O)N[C@@H](CCC(N)=O)C(=O)N[C@@H](CCCNC(=N)N)C(=O)N[C@@H](Cc1ccc(O)cc1)C(N)=O)[C@@H](C)O (Ac-KLRHYLNLLTRQRY-NH2)

EC50 [1]: 267 nM
Efficacy [5]: 64%
Structure (SMILES): CC(=O)N[C@@H](CCCCNC(=O)CCCCCNC(=O)[C@H](CC(N)=O)NC(=O)[C@H](CC(C)C)NC(=O)[C@@H](Cc1c[nH]c2ccccc12)NC(=O)[C@H](Cc1ccccc1)NC(=O)[C@@H](Cc1cccc2ccccc12)NC(=O)[C@@H](N)CCCCN)C(=O)N[C@@H](CC(C)C)C(=O)N[C@@H](CCCNC(=N)N)C(=O)N[C@@H](Cc1cnc[nH]1)C(=O)N[C@@H](Cc1ccc(O)cc1)C(=O)N[C@@H](CC(C)C)C(=O)N[C@@H](CC(N)=O)C(=O)N[C@@H](CC(C)C)C(=O)N[C@@H](CC(C)C)C(=O)N[C@H](C(=O)N[C@@H](CCCNC(=N)N)C(=O)N[C@@H](CCC(N)=O)C(=O)N[C@@H](CCCNC(=N)N)C(=O)N[C@@H](Cc1ccc(O)cc1)C(N)=O)[C@@H](C)O

Efficacy [5]: 78%
Efficacy [6]: 82%
Efficacy [7]: < 25%
Efficacy [8]: < 25%
Efficacy [9]: 33%
Structure (SMILES): CC(=O)NC(CNC(=O)CCC(=O)N[C@@H](CCCCN)C(=O)N[C@@H](CCCCN)C(=O)N[C@@H](Cc1cccc2ccccc12)C(=O)N[C@@H](Cc1ccccc1)C(=O)N[C@H](Cc1c[nH]c2ccccc12)C(=O)N[C@@H](CC(C)C)C(=O)N[C@@H](CC(C)C)C(N)=O)C(=O)N[C@@H](CC(C)C)C(=O)N[C@@H](CCCNC(=N)N)C(=O)N[C@@H](Cc1cnc[nH]1)C(=O)N[C@@H](Cc1ccc(O)cc1)C(=O)N[C@@H](CC(C)C)C(=O)N[C@@H](CC(N)=O)C(=O)N[C@@H](CC(C)C)C(=O)N[C@@H](CC(C)C)C(=O)N[C@H](C(=O)N[C@@H](CCCNC(=N)N)C(=O)N[C@@H](CCC(N)=O)C(=O)N[C@@H](CCCNC(=N)N)C(=O)N[C@@H](Cc1ccc(O)cc1)C(N)=O)[C@@H](C)O (some centres undefined)

— ChEMBL document CHEMBL3576822 (J Med Chem, 2015)
